Measurements: ChEMBL document CHEMBL1139261, “Synthesis and biological evaluation of a series of tangeretin-derived chalcones” (Bioorg Med Chem Lett, 2009)
pIC50: −log10 of the molar value. Calls of active or inactive are those of the source. The calls are words filed in the database; no cut-off is given here.

Assays:
[1] = Inhibition of tubulin assembly at 200 uM
Method in brief: (§1)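 Tubulin assembly followed by the Zavala and Guenard method, with compounds tested at 0.1 mg/ml (about 2 × 10^-4 M). IC50 is expressed as a ratio to the deoxypodophyllotoxin IC50.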

KB [2] = experiment: Growth inhibition of human KB cells […] after 72 hrs by MTS assay; format: functional
Method in brief: (§2)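 KB human buccal carcinoma cells incubated with chalcone for 72 h. Growth read by MTS assay and expressed as percent inhibition of cell growth.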

Leishmania amazonensis = experiment: Antileishmanial activity against Leishmania amazonensis LV9 ([…]/M1841) amastigotes infected in mouse macrophage after 30 hrs by MTT assay; format: functional, organism-based
Method in brief: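 Intracellular amastigotes of L. amazonensis LV9 (MPROB/BR/1972/M1841), isolated from lesions and purified, grown inside murine macrophages. Compounds incubated with infected macrophages for 30 h. IC50 reported.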

Leishmania donovani = experiment: Antileishmanial activity against Leishmania donovani MHOM/ET/1967/HU3 (LV9) promastigotes after 72 hrs by MTT assay; format: functional, organism-based
Method in brief: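 Promastigotes of L. donovani LV9 clone (MHOM/ET/67/HU3) exposed to drug for 72 h. Viability read by MTT assay and IC50 derived.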

[3] = Selectivity index, ratio of IC50 for mouse macrophage to IC50 for Leishmania amazonensis LV9 ([…]/M1841) amastigotes
Method in brief: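 Selectivity index is the IC50 for cytotoxicity against murine macrophages divided by the IC50 against L. amazonensis LV9 intracellular amastigotes. Amastigotes were assayed after 30 h incubation of infected macrophages with drug.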

[4] = Inhibition of tubulin assembly assessed as ratio of IC50 for drug to IC50 for deoxypodophyllotoxin
[5] = Inhibition of tubulin assembly; method in brief: as §1
HL-60 [6] = experiment: Induction of apoptosis in human HL60 cells assessed as fold activation of caspase 3/7 at 10 uM; format: functional
Method in brief: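 HL60 human leukemia cells treated with compound. Caspase 3/7 activity measured with DEVD-AMC substrate and given as fold activation at the optimal compound concentration.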

KB [7] = experiment: Antiproliferative activity against human KB cells after 72 hrs by MTS assay; format: functional, cell-based
HL-60 [8] = experiment: Induction of apoptosis in human HL60 cells assessed as fold activation of caspase 3/7 at 100 nM; format: functional
Method in brief: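 HL60 human leukemia cells; caspase 3/7 activation measured using DEVD-AMC substrate; reported as fold activation at the optimal compound concentration.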

P388 = experiment: Cytotoxicity against mouse P388 cells; format: functional, cell-based
KB [9] = experiment: Cytotoxicity against human KB cells; format: functional, cell-based; method in brief: as §2

| Structure (SMILES) | inhibition [1] [%] | inhibition (INH) (KB [2]) [%] | pIC50 (Leishmania donovani) | Activity (Leishmania amazonensis) | Ratio IC50 [4] | pIC50 [5] | further results |
| --- | --- | --- | --- | --- | --- | --- | --- |
| COc1ccc(/C=C/C(=O)c2c(OC)c(OC)c(OC)c(OC)c2OC)cc1[N+](=O)[O-] | < 30 | 19 |  |  |  |  |  |
| COc1cc(C(=O)/C=C/c2cccc([N+](=O)[O-])c2)cc(OC)c1OC |  | 29 | 6.40 |  |  |  | pIC50 (Leishmania amazonensis): 4.59; Ratio IC50 [3]: 2.8 |
| COc1ccc(/C=C/C(=O)c2c(O)c(OC)c(OC)c(OC)c2OC)cc1O |  | 49 | 4.60 | inactive | 3.8 | 4.89 | fold change (FC) (HL-60 [6]): 3.2 |
| COc1ccc(/C=C/C(=O)c2c(OC)c(OC)c(OC)c(OC)c2OC)cc1N | < 30 | 29 |  |  |  |  |  |
| COc1ccc(/C=C/C(=O)c2cc(OC)c(OC)c(OC)c2)cc1N |  | 100 |  |  | 1 | 5.43 | pIC50 (KB [7]): 7.51; fold change (FC) (HL-60 [8]): 3.6 |
| COc1c(O)c(OC)c(OC)c(C(=O)/C=C/c2ccccc2)c1O [ISODIDYMOCARPIN] |  |  |  |  |  |  | pIC50 (P388): 4.95 |
| COc1ccc(/C=C/C(=O)c2c(O)c(OC)c(OC)c(OC)c2OC)cc1N |  | 40 | 4.36 | inactive | 4.1 | 4.85 | fold change (FC) (HL-60 [6]): 2.9 |
| COc1ccc(/C=C/C(=O)c2cc(OC)c(OC)c(OC)c2)cc1O |  | 100 |  |  | 1.3 | 5.37 | pIC50 (KB [7]): 7.77; fold change (FC) (HL-60 [8]): 3.6 |
| COc1ccc(/C=C/C(=O)c2c(OC)c(OC)c(OC)c(OC)c2OC)cc1O | < 30 | 22 | 4.70 |  |  |  |  |
| COc1c(O)c(OC)c(C(=O)/C=C/c2ccccc2)c(O)c1OC [PEDICIN] |  |  |  |  |  | 3.52 | pIC50 (KB [9]): 4.67 |
| COc1c(O)c(C(=O)/C=C/c2cccc([N+](=O)[O-])c2)c(OC)c(OC)c1OC |  | 31 | 5.36 |  |  |  | pIC50 (Leishmania amazonensis): 4.59; Ratio IC50 [3]: 2.5 |
| COc1ccc(/C=C/C(=O)c2c(O)c(OC)c(OC)c(OC)c2OC)cc1[N+](=O)[O-] | < 30 | 43 | 5.28 | inactive |  |  | fold change (FC) (HL-60 [6]): 1.2 |
| COc1ccc(/C=C/C(=O)c2cc(OC)c(OC)c(OC)c2)cc1[N+](=O)[O-] |  | 44 | 5.55 | inactive |  |  |  |
